Data as given in ChEMBL document CHEMBL4616716, “ONO-8430506: A Novel Autotaxin Inhibitor That Enhances the Antitumor Effect of Paclitaxel in a Breast Cancer Model” (ACS Med Chem Lett, 2020).

Key:
Autotaxin [1] = target: T1, Autotaxin (Homo sapiens, UniProt Q13822); assay: Inhibition of recombinant human ATX assessed as reduction in choline release using LPC(16:0) as substrate incubated for 15 hrs
In short: (§1)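 Recombinant human ATX with 16:0 LPC as substrate. Single-point inhibition was tested at 30 μM, and IC50 values were determined.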

Autotaxin [2] = target: T1, Autotaxin; assay: Selectivity index, ratio of IC50 for LysoPLD activity of ATX in human plasma to IC50 for recombinant human ATX assessed as reduction in choline release using LPC(16:0) as substrate incubated for 15 hrs
In short: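 Ratio of two IC50 values. One comes from LysoPLD activity in human plasma. The other comes from purified recombinant human ATX. Both assays use 16:0 LPC as substrate.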

Autotaxin [3] = target: T1, Autotaxin; assay: Inhibition of LysoPLD activity of ATX in human plasma assessed as reduction in choline release using LPC(16:0) as substrate incubated for 15 hrs; assay type: cell-free
In short: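 LysoPLD activity in human plasma with 16:0 LPC as substrate; IC50 determined.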

[4] = Protein binding in human plasma measured after 4 hrs by LC-MS/MS analysis; assay type: ADME, cell-free; settings: read-out: PPB (converted)
[5] = AUC in Sprague-Dawley rat at 0.5 mg/kg, po administered as single cassette dosing by LC-MS/MS analysis; assay type: ADME, organism-based; settings: in vivo
In short: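 Rat cassette dosing, 0.5 mg/kg oral; plasma AUC reported.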

[6] = Protein binding in rat plasma measured after 4 hrs by LC-MS/MS analysis; assay type: ADME, cell-free; settings: read-out: PPB (converted)
[7] = Octanol/phosphate buffer partition coefficient, LogD of compound at pH 7.4 mixed for 1 hr using benchtop-rotator followed by further incubation for 1 hr by ESI-LC-MS/MS analysis; assay type: physicochemical
[8] = Drug metabolism in human hepatocytes assessed as compound isomerization by measuring conversion ratio at 1 uM incubated for 2 hrs by LC-MS/MS analysis; assay type: ADME, cell-based, Hepatocyte; settings: read-out: Drug metabolism
In short: (§2)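 Hepatocytes from human, rat, dog and monkey were incubated with the trans isomer. The conversion ratio is the cis isomer concentration over the sum of cis and trans, 2 h after the start of incubation.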

[9] = Drug metabolism in rat hepatocytes assessed as compound isomerization by measuring conversion ratio at 1 uM incubated for 2 hrs by LC-MS/MS analysis; assay type: ADME, cell-based, Hepatocyte; settings: read-out: Drug metabolism; in short: as §2
[10] = Drug metabolism in monkey hepatocytes assessed as compound isomerization by measuring conversion ratio at 1 uM incubated for 2 hrs by LC-MS/MS analysis; assay type: ADME, cell-based, Macaca mulatta, Hepatocyte; settings: rhesus monkey, read-out: Drug metabolism; in short: as §2
[11] = Drug metabolism in dog hepatocytes assessed as compound isomerization by measuring conversion ratio at 1 uM incubated for 2 hrs by LC-MS/MS analysis; assay type: ADME, cell-based, Canis lupus familiaris, Hepatocyte; settings: read-out: Drug metabolism; in short: as §2
[12] = Metabolic stability in human hepatocytes assessed as parent compound remaining at 1 uM measured after 2 hrs by LC-MS/MS analysis; assay type: ADME, cell-based, Hepatocyte; settings: read-out: Stability
In short: (§3)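 Human and rat hepatocyte incubation; percent parent remaining after 2 h.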

[13] = Plasma clearance in Sprague-Dawley rat at 1 mg/kg, iv by LC-MS/MS analysis; assay type: ADME, organism-based
In short: (§4)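 Single-dose rat PK, 1 mg/kg iv and 3 mg/kg po, n = 3. Plasma clearance was taken from the iv dose. Bioavailability was calculated from the iv and oral doses.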

[14] = Metabolic stability in rat hepatocytes assessed as parent compound remaining at 1 uM measured after 2 hrs by LC-MS/MS analysis; assay type: ADME, cell-based, Hepatocyte; settings: read-out: Stability; in short: as §3
[15] = Oral bioavailability in Sprague-Dawley rat at 3 mg/kg by LC-MS/MS analysis; assay type: ADME, organism-based; settings: in vivo; in short: as §4
MDA-MB-231 [16] = assay: (§5) Potentiation of paclitaxel-induced antitumor activity against human MDA-MB-231 cells xenografted in SCID mouse assessed as tumor growth inhibition at 100 mg/kg, po administered twice daily for 32 days in combination with paclitaxel at 20 mg/kg, ip three times weekly for 5 weeks and […] (reference value: 81.5%); assay type: functional
In short: (§6)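 MDA-MB-231 human breast tumour-bearing mice dosed orally at 30 or 100 mg/kg twice daily for 32 days. Where combined, paclitaxel was given at 20 mg/kg ip three times weekly for 5 weeks. Tumour volume was followed and reported at day 32. Tumour growth inhibition was taken from median tumour volume versus vehicle. Groups of n = 8–9 were compared by Student t test.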

Autotaxin [17] = target: T1, Autotaxin; assay: In vivo inhibition of lysoPLD activity of ATX in SCID mouse plasma xenografted with human MDA-MB-231 cells at 30 mg/kg, po administered twice daily for 32 days in combination with paclitaxel at 20 mg/kg, ip three times weekly for 5 weeks and measured at 18 hrs post-last dose relative to control; assay type: functional, organism-based
[18] = Clearance in cynomolgus monkey at 0.3 mg/kg, iv administered as single dose by LC-MS/MS analysis; assay type: ADME, organism-based, Macaca fascicularis; settings: in vivo
MDA-MB-231 [19] = assay: Antitumor activity against human MDA-MB-231 cells xenografted in SCID mouse assessed as tumor growth inhibition at 100 mg/kg, po administered twice daily for 32 days and […] relative to control; assay type: functional; settings: MDA-MB-231, po, read-out: TGI; in short: as §6
[20] = Half life in cynomolgus monkey at 0.3 mg/kg, iv administered as single dose by LC-MS/MS analysis; assay type: ADME, organism-based, Macaca fascicularis; settings: in vivo
[21] = Oral bioavailability in Sprague-Dawley rat at […] administered as single dose by LC-MS/MS analysis; assay type: ADME, organism-based; settings: in vivo; in short: as §4
Autotaxin [22] = target: T1, Autotaxin; assay: In vivo inhibition of lysoPLD activity of ATX in SCID mouse plasma xenografted with human MDA-MB-231 cells at 100 mg/kg, po administered twice daily for 32 days in combination with paclitaxel at 20 mg/kg, ip three times weekly for 5 weeks and measured at 18 hrs post-last dose relative to control; assay type: functional, organism-based
[23] = Volume of distribution at steady state in cynomolgus monkey at 0.3 mg/kg, iv administered as single dose by LC-MS/MS analysis; assay type: ADME, organism-based, Macaca fascicularis; settings: in vivo, read-out: Vdss
MDA-MB-231 [24] = assay: as §5, with “30” for “100”, “and measured on” for “and”; assay type: functional; in short: as §6
[25] = Oral bioavailability in cynomolgus monkey at 1 mg/kg administered as single dose by LC-MS/MS analysis; assay type: ADME, organism-based, Macaca fascicularis; settings: in vivo
[26] = Half life in Sprague-Dawley rat at 0.3 mg/kg, iv administered as single dose by LC-MS/MS analysis; assay type: ADME, organism-based; settings: in vivo
[27] = Clearance in Beagle dog at 0.3 mg/kg, iv administered as single dose by LC-MS/MS analysis; assay type: ADME, organism-based, Canis lupus familiaris; settings: in vivo
[28] = Cmax in cynomolgus monkey at 1 mg/kg, po administered as single dose by LC-MS/MS analysis; assay type: ADME, organism-based, Macaca fascicularis; design: dose 1 mg/kg, route oral; settings: in vivo
[29] = Cmax in SCID mouse at 1 mg/kg, po administered as single dose by LC-MS/MS analysis; assay type: ADME, organism-based; design: dose 1 mg/kg, route oral; settings: in vivo
[30] = Volume of distribution at steady state in Sprague-Dawley rat at 0.3 mg/kg, iv administered as single dose by LC-MS/MS analysis; assay type: ADME, organism-based; settings: in vivo, read-out: Vdss
[31] = Half life in Sprague-Dawley rat at 1 mg/kg, po administered as single dose by LC-MS/MS analysis; assay type: ADME, organism-based; settings: in vivo
[32] = Cmax in Sprague-Dawley rat at 1 mg/kg, po administered as single dose by LC-MS/MS analysis; assay type: ADME, organism-based; design: dose 1 mg/kg, route oral; settings: in vivo
[33] = Half life in Beagle dog at 0.3 mg/kg, iv administered as single dose by LC-MS/MS analysis; assay type: ADME, organism-based, Canis lupus familiaris; settings: in vivo
[34] = Volume of distribution at steady state in Beagle dog at 0.3 mg/kg, iv administered as single dose by LC-MS/MS analysis; assay type: ADME, organism-based, Canis lupus familiaris; settings: in vivo, read-out: Vdss
[35] = Half life in SCID mouse at 1 mg/kg, po administered as single dose by LC-MS/MS analysis; assay type: ADME, organism-based; settings: in vivo
[36] = Half life in Beagle dog at 1 mg/kg, po administered as single dose by LC-MS/MS analysis; assay type: ADME, organism-based, Canis lupus familiaris; settings: in vivo
[37] = Clearance in Sprague-Dawley rat at 0.3 mg/kg, iv administered as single dose by LC-MS/MS analysis; assay type: ADME, organism-based; settings: in vivo
[38] = Cmax in Beagle dog at 1 mg/kg, po administered as single dose by LC-MS/MS analysis; assay type: ADME, organism-based, Canis lupus familiaris; design: dose 1 mg/kg, route oral; settings: in vivo
[39] = Oral bioavailability in Beagle dog at 1 mg/kg administered as single dose by LC-MS/MS analysis; assay type: ADME, organism-based, Canis lupus familiaris; settings: in vivo
Autotaxin [40] = target: T1, Autotaxin; assay: Inhibition of recombinant human ATX assessed as reduction in choline release at 30 uM using LPC(16:0) as substrate incubated for 15 hrs relative to control; in short: as §1

Q: Which IC50 (Autotaxin [1]) does the source give for `CC(C)(CCC(=O)N1CCc2c(n(Cc3cccc(F)c3)c3ncccc23)C1)CC(=O)O` here?
A: 24 nM

Q: With `CC(C)(CCCC(=O)N1CCc2c(n(Cc3cccc(F)c3)c3ncccc23)C1)C(=O)O` as the molecule, how does the IC50 (Autotaxin [1]) read?
A: 17 nM

Q: What about the Ratio IC50 (Autotaxin [2]) of the same molecule?
A: 15

Q: What about the IC50 (Autotaxin [3]) of the same molecule?
A: 260 nM

Q: With `O=C(CC12CCC(C(=O)O)(CC1)C2)N1CCc2c(n(Cc3ccc(F)cc3F)c3ncccc23)C1` as the molecule, how does the fraction unbound at 4 h [4] read?
A: 0.008

Q: What about the IC50 (Autotaxin [1]) of the same molecule?
A: 11 nM

Q: And the AUC [5]?
A: 500 ng·h/mL

Q: What about the fraction unbound at 4 h [6] of the same molecule?
A: 0.061

Q: What about the IC50 (Autotaxin [3]) of the same molecule?
A: 7.9 nM

Q: What does the source list for `O=C(C[C@H]1CC[C@H](C(=O)O)CC1)N1CCc2c(n(Cc3ccc(F)cc3F)c3ncccc23)C1`?
A: fraction unbound at 4 h [4]: 0.016; logD at 1 h [7]: 1.15; metabolised at 2 h, 1 µM [8]: 29.8%; metabolised at 2 h, 1 µM [9]: 14.4%; fraction unbound at 4 h [6]: 0.021; metabolised at 2 h, 1 µM [10]: 21.4%; IC50 (Autotaxin [3]): 7.3 nM; metabolised at 2 h, 1 µM [11]: 9%

Q: Which results are given for `O=C(O)CCCCC(=O)N1CCc2c(n(Cc3cccc(F)c3)c3ncccc23)C1`?
A: remaining at 2 h, 1 µM [12]: 29%; IC50 (Autotaxin [1]): 50 nM; logD at 1 h [7]: 0.51; clearance [13]: 7.5 mL/min/kg; remaining at 2 h, 1 µM [14]: 10%; bioavailability [15]: 30%

Q: Which TGI (MDA-MB-231 [16]) does the source give for `O=C(CC12CCC(C(=O)O)(CC1)C2)N1CCc2c(n(Cc3ccc(F)cc3)c3ncccc23)C1` here?
A: 95.5%

Q: What about the inhibition (Autotaxin [17]) of the same molecule?
A: 97.1%

Q: What about the fraction unbound at 4 h [4] of the same molecule?
A: 0.01

Q: And the clearance [18]?
A: 5.8 mL/min/kg

Q: What about the IC50 (Autotaxin [1]) of the same molecule?
A: 10 nM

Q: What about the inhibition in vivo at 100 mg/kg (MDA-MB-231 [19]) of the same molecule?
A: 14.7%

Q: What about the half-life [20] of the same molecule?
A: 474 min

Q: And the bioavailability [21]?
A: 51.6%

Q: And the inhibition (Autotaxin [22])?
A: 99.3%

Q: And the Vd [23]?
A: 2.27 L/kg

Q: What about the TGI (MDA-MB-231 [24]) of the same molecule?
A: 91.2%

Q: What about the AUC [5] of the same molecule?
A: 842 ng·h/mL

Q: And the bioavailability [25]?
A: 30.8%

Q: What about the half-life [26] of the same molecule?
A: 204 min

Q: What about the clearance [27] of the same molecule?
A: 4.7 mL/min/kg

Q: And the Cmax [28]?
A: 63 ng/mL

Q: And the Cmax [29]?
A: 124 ng/mL

Q: What about the Vd [30] of the same molecule?
A: 1.47 L/kg

Q: And the fraction unbound at 4 h [6]?
A: 0.049

Q: What about the half-life [31] of the same molecule?
A: 150 min

Q: What about the Cmax [32] of the same molecule?
A: 261 ng/mL

Q: And the half-life [33]?
A: 534 min

Q: And the Vd [34]?
A: 1.86 L/kg

Q: And the half-life [35]?
A: 324 min

Q: What about the half-life [36] of the same molecule?
A: 354 min

Q: What about the clearance [37] of the same molecule?
A: 8.2 mL/min/kg

Q: And the Cmax [38]?
A: 1670 ng/mL

Q: What about the IC50 (Autotaxin [3]) of the same molecule?
A: 5.5 nM

Q: What about the bioavailability [39] of the same molecule?
A: 71.1%

Q: For `O=C(O)CCC(=O)N1CCc2c(n(Cc3ccccc3)c3ncccc23)C1`, which IC50 (Autotaxin [1]) is on record?
A: 5400 nM

Q: Which fraction unbound at 4 h [4] does the source give for `O=C(O)c1cccc(CC(=O)N2CCc3c(n(Cc4cccc(F)c4)c4ncccc34)C2)c1` here?
A: 0.011

Q: And the IC50 (Autotaxin [1])?
A: 100 nM

Q: For `O=C(O)CCCCCC(=O)N1CCc2c(n(Cc3ccccc3)c3ncccc23)C1`, which IC50 (Autotaxin [1]) is on record?
A: 250 nM

Q: Which inhibition (Autotaxin [40]) does the source give for `CC(=O)N1CCc2c(n(Cc3ccccc3)c3ncccc23)C1` here?
A: 51.6%
